Results: ChEMBL document CHEMBL1781992, “A novel monocarbonyl analogue of curcumin, (1E,4E)-1,5-bis(2,3-dimethoxyphenyl)penta-1,4-dien-3-one, induced cancer cell H460 apoptosis via activation of endoplasmic reticulum stress signaling pathway” (J Med Chem, 2011)
Active and inactive are the calls of the source. The calls are words filed in the database; no cut-off is given here.

Legend:
NCI-H460 [1] = assay: Cytotoxicity against human NCI-H460 cells assessed as cell viability at 20 uM after 24 hrs by CellTiter-Glo analysis; assay type: functional; settings: NCI-H460, 24 h, read-out: Activity
Outline: (§1)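 H460 cells (5 × 10^3/well) seeded overnight, then given fresh medium containing compound from DMSO stock (final 5, 10, 20 μM; 2.5–30 μM in the figure) for 24 h. Viability measured with CellTiter-Glo and expressed as percent of vehicle-treated cells; Student's t test.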

NCI-H460 [2] = assay: Increase in p53 expression in human NCI-H460 cells after 1 to 12 hrs by Western blot analysis; assay type: functional, cell-based
Outline: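 H460 cells exposed to 20 μM for varying times, or to a range of concentrations for 12 h. Lysates made in Tris-HCl pH 7.4/NaCl/NP40/SDS buffer with protease and phosphatase inhibitors, then probed for p53 by Western blot with chemiluminescent detection; bands quantified by densitometry.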

NCI-H460 [3] = assay: Induction of GRP78 mRNA expression in human NCI-H460 cells after 3 hrs by real time quantitative PCR analysis; assay type: functional, cell-based
Outline: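 H460 cells treated across a concentration range for 3 h. GRP78 mRNA quantified by RT-qPCR, normalized to β-actin and expressed as percent of vehicle.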

NCI-H460 [4] = assay: Induction of apoptosis in human NCI-H460 cells assessed as non-viable necrotic cells at 5 uM after 6 hrs by annexinV-propidium iodide staining based flow cytometric analysis relative to control; assay type: functional
Outline: (§2)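 H460 cells plated for 6 h, then treated with 5, 10 or 20 μM. Cells washed, trypsin-EDTA detached and resuspended in PBS, then stained with annexin V and propidium iodide plus RNase and 0.1% Triton X-100 for 30 min at 37 °C before flow cytometry. Figure legend gives 6 h incubation.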

NCI-H460 [5] = assay: Induction of apoptosis in human NCI-H460 cells assessed as activation of caspase 3 activity at 20 uM after 24 hrs by Western blot analysis; assay type: functional, cell-based
NCI-H460 [6] = assay: Induction of CHOP protein expression in human NCI-H460 cells at 20 uM after 12 hrs by Western blot analysis; assay type: functional, cell-based
Outline: (§3)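 H460 cells treated for 6–24 h, or across a range of concentrations. CHOP protein measured by Western blot, densitometry expressed as percent of control; Student's t test.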

NCI-H460 [7] = assay: Induction of apoptosis in human NCI-H460 cells at 20 uM after 6 hrs by flow cytometric analysis; assay type: functional; outline: as §2
NCI-H460 [8] = assay: Induction of apoptosis in human NCI-H460 cells after 6 hrs by Flow cytometric analysis; assay type: functional, cell-based; outline: as §2
NCI-H460 [9] = assay: Induction of apoptosis in human NCI-H460 cells assessed as morphological changes at 5 to 20 uM after 24 hrs by light microscopic analysis; assay type: functional, cell-based
Outline: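 H460 cells treated at 5, 10 or 20 μM for 24 h; morphology imaged by light microscope at 20× magnification.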

NCI-H460 [10] = assay: Cytotoxicity against human NCI-H460 cells assessed as reduction of cell survival after 24 hrs by CellTiter-Glo analysis; assay type: functional, cell-based; outline: as §1
Mus musculus [11] = assay: Toxicity in ICR mouse assessed as mortality at 400 to 800 mg/kg; assay type: organism-based; set-up: dose 400-800 mg/kg; settings: in vivo
NCI-H460 [12] = assay: Induction of apoptosis in human NCI-H460 cells assessed as early apoptotic cells at 20 uM after 6 hrs by annexinV-propidium iodide staining based flow cytometric analysis relative to control; assay type: functional; outline: as §2
NCI-H460 [13] = assay: Antitumor activity against human NCI-H460 cells xenografted in ip dosed nude Balb/cA mouse assessed as decrease in tumor volume administered qd for 20 days; assay type: functional, organism-based
Outline: (§4)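 BALB/cA nu/nu female athymic mice bearing sc right-flank xenografts (3 × 10^6 H460 cells in PBS); once-daily ip dosing began on day 10, when tumors reached 100–300 mm3. Water-soluble liposome preparation in PBS at 10 or 50 mg/kg; controls received liposome vehicle in PBS. Volume = lw²/2; T/C read on day 22. Seven mice per group, mean ± SD; Student's t test.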

NCI-H460 [14] = assay: Induction of apoptosis in human NCI-H460 cells assessed as non-viable necrotic cells at 10 uM after 6 hrs by annexinV-propidium iodide staining based flow cytometric analysis relative to control; assay type: functional; outline: as §2
NCI-H460 [15] = assay: Decrease in CHOP protein expression in human NCI-H460 cells transfected with lentivirus carrying CHOP siRNA at 10 uM after 6 hrs by Western blot analysis
NCI-H460 [16] = assay: Antitumor activity against human NCI-H460 cells xenografted in nude Balb/cA mouse assessed as decrease in tumor volume at 50 mg/kg, ip qd for 20 days measured on day 22 relative to control; assay type: functional; set-up: scale not given: the % may be the effect or the level left; settings: route intraperitoneal; outline: as §4
NCI-H460 [17] = assay: Induction of ATF-4 protein level in human NCI-H460 cells at 20 uM after 6 hrs by Western blot analysis
NCI-H460 [18] = assay: Induction of ATF-4 mRNA expression in human NCI-H460 cells after 3 hrs by real time quantitative PCR analysis
[19] = target: Transcription factor Jun (Homo sapiens) (UniProt P05412); assay: Induction of c-Jun phosphorylation in human NCI-H460 cells at 20 uM after 12 hrs by Western blot analysis; assay type: cell-based
Outline: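 H460 cells cultured in RPMI 1640 with 5% heat-inactivated FBS at 37 C, 10% CO2; exposed to 20 μM for a time course. Lysed at 0 C in Tris-HCl pH 7.4 buffer with NP40, SDS, and protease/phosphatase inhibitors. Phospho-c-Jun detected by Western blot with chemiluminescence, actin as loading control; band density quantified.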

Mus musculus [20] = assay: Toxicity in ICR mouse assessed as organ weight change at 400 to 800 mg/kg; assay type: organism-based; set-up: dose 400-800 mg/kg; settings: in vivo
NCI-H460 [21] = assay: Induction of apoptosis in human NCI-H460 cells assessed as early apoptotic cells at 5 uM after 6 hrs by annexinV-propidium iodide staining based flow cytometric analysis relative to control; assay type: functional; outline: as §2
NCI-H460 [22] = assay: Cytotoxicity against human NCI-H460 cells transfected with lentivirus carrying CHOP siRNA assessed as reduction of cell viability at 10 uM after 24 hrs by CellTiter-Glo analysis; assay type: functional, cell-based
Outline: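 H460 cells infected with lentivirus carrying CHOP siRNA or nonspecific siRNA; 48 h later treated with 10 μM for 24 h. Survival measured with CellTiter-Glo as percent of nontransfected DMSO-treated cells.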

NCI-H460 [23] = assay: Induction of apoptosis in human NCI-H460 cells assessed as viable cells at 20 uM after 6 hrs by annexinV-propidium iodide staining based flow cytometric analysis relative to control; assay type: functional; settings: NCI-H460, 6 h, read-out: Activity; outline: as §2
NCI-H460 [24] = assay: Induction of apoptosis in human NCI-H460 cells assessed as activation of caspase 9 activation at 20 uM after 24 hrs by Western blot analysis; assay type: functional, cell-based
NCI-H460 [25] = assay: Induction of apoptosis in human NCI-H460 cells assessed as late apoptotic cells at 10 uM after 6 hrs by annexinV-propidium iodide staining based flow cytometric analysis relative to control; assay type: functional; outline: as §2
NCI-H460 [26] = assay: Induction of CHOP protein expression in human NCI-H460 cells after 6 to 24 hrs by Western blot analysis; assay type: functional, cell-based; outline: as §3

Sequence of Transcription factor Jun (Homo sapiens) (P05412 whole entry): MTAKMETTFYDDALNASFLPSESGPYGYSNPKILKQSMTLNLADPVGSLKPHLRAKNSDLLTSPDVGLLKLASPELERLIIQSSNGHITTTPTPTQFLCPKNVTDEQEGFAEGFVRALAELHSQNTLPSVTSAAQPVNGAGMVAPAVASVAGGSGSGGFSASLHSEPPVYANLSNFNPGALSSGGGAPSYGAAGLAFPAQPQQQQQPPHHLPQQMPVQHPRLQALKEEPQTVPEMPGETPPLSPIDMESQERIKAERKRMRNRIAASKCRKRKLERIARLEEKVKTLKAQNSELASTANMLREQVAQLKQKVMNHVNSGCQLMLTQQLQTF

Compound: COc1cccc(/C=C/C(=O)/C=C/c2cccc(OC)c2OC)c1OC
- viability at 20 µM (NCI-H460 [1]): 16%
- Activity (NCI-H460 [2]): Dose-dependent effect
- Activity (NCI-H460 [3]): Dose-dependent effect
- Activity (NCI-H460 [4]): 0.55%
- Activity (NCI-H460 [5]): Active
- Activity (NCI-H460 [6]): Active
- Activity (NCI-H460 [7]): 29.63%
- Activity (NCI-H460 [8]): Dose-dependent effect
- Activity (NCI-H460 [9]): Active
- Activity (NCI-H460 [10]): Dose-dependent effect
- Activity (Mus musculus [11]): Non-toxic
- Activity (NCI-H460 [12]): 29.68%
- Activity (NCI-H460 [13]): Dose-dependent effect
- Activity (NCI-H460 [14]): 1.49%
- Activity (NCI-H460 [15]): inactive
- Activity (NCI-H460 [16]): 46.5%
- Activity (NCI-H460 [17]): Active
- Activity (NCI-H460 [18]): Dose-dependent effect
- Activity [19]: Active
- Activity (Mus musculus [20]): Non-toxic
- Activity (NCI-H460 [21]): 7.44%
- Activity (NCI-H460 [22]): inactive
- viability at 20 µM (NCI-H460 [23]): 57.3%
- Activity (NCI-H460 [24]): Active
- Activity (NCI-H460 [25]): 3.3%
- Activity (NCI-H460 [26]): Dose-dependent effect
